Bioassay records (PubChem)
Many of the other results were omitted from the sample, so hits are more common in it than they were.
PDI turbidity: PDI (human) enzyme inhibition; P07237; PDI insulin aggregation turbidity, A650, 90 min; inhibition, % at 10 µM; actives 0.052% (n = 350,000);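 active means mean inhibition across replicates of 30% or more, whatever share of single replicates reach that level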
Target sequence (P07237 whole entry, looked up): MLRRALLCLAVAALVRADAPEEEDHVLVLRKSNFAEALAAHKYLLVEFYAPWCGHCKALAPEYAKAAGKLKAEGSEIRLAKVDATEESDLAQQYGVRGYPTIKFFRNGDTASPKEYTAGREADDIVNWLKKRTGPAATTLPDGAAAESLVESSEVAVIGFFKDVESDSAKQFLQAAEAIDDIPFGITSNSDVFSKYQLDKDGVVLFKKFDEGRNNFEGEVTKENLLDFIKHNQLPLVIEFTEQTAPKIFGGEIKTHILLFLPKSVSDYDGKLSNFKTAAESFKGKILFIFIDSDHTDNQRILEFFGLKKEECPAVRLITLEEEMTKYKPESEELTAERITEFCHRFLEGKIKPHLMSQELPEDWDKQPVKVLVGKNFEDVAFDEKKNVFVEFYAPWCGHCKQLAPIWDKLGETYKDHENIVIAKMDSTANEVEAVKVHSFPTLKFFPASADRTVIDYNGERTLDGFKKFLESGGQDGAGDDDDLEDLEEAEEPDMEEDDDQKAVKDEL
S100A4 MyoIIA: S100A4-myosin IIA interaction inhibition; P26447; S100A4/TAMRA-MyoIIA peptide fluorescence polarization; inhibition, % at 10.7 µM; actives 0.14% (n = 360,000);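 active means mean inhibition of at least 70% across replicates, with every replicate also reaching that level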
Target sequence (P26447 whole entry, looked up): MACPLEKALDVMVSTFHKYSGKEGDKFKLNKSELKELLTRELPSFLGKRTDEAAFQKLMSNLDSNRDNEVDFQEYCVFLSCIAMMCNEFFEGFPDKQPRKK
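Test system: S100A4 monomer protein; Medium: HEPES pH 7.2 with CaCl2, KCl, NaCl, DTT, Triton; Probe or stimulus: TAMRA-labelled myosin IIA heavy-chain peptide probe, 5 nM; Doses: one dose per compound; Times: polarization read 5 min after assay mix addition, stable 5–60 min; Benchmarks: neutral control DMSO, positive control TFP.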
ERp5 inh: inhibitors of human ERp5; Q15084; ERp5 insulin aggregation, absorbance 650 nm, 90 min; inhibition, % at 9.99 µM; actives 0.05% (n = 350,000); AID 651711;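 active means mean replicate inhibition above about 25%, with every replicate also reaching it, limit read from the data, passing the limit was not always enough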
ERAP1 HTS inh: ERAP1 (human) enzyme inhibition. Q9NZ08. recombinant ERAP1, Leu-AMC fluorescence, 60 min. inhibition, % at 10.7 µM. actives 0.15% (n = 340,000);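 active means mean replicate inhibition of at least 30%, or all replicates individually reaching that 30% level; inactive means mean below 30% and not every replicate reaching it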
FGF22 binding: FGF22 (human) thermal shift binding | Q9HCT0 | recombinant FGF22 thermal shift, SYPRO orange fluorescence; percent of sucrose octasulfate shift, DMSO zero | activity (Tm shift, normalised), % at 9.99 µM | actives 1.5% (n = 340,000) | AID 651658;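 active means mean Tm shift, scaled 0 neutral to 100 positive control, at about 1.3% or above, every replicate too, limit read from the data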
Each line names hits and unclear results; the compound was inactive in the other large screens.

OC1CCCN(CC(O)c2ccccc2)C1 (configuration not stated)	FGF22 binding 43
CCc1ccc(C(=O)NNC(=S)Nc2ccc(S(N)(=O)=O)cc2)s1	FGF22 binding 1.8
NC(=O)c1csc(-c2ccncc2)n1	none (no result: S100A4 MyoIIA, ERp5 inh, ERAP1 HTS inh, FGF22 binding)
O=C(CCn1cnc2ccccc21)N/N=C/c1ccccc1O	none
COc1ccc(NC(=O)N2CCN(c3ccc([N+](=O)[O-])cc3)CC2)cc1	FGF22 binding 43
COc1ccc(S(=O)(=O)Nc2ccc3c(c2)C(=O)N([C@@H](C)CO)C[C@H](C)[C@H](CN(C)S(=O)(=O)c2ccc(OC)cc2)OCCCC[C@H](C)O3)cc1	FGF22 binding 15 (no result: PDI turbidity, S100A4 MyoIIA, ERp5 inh, ERAP1 HTS inh)
COc1cc(C(=O)NCCSc2ccc(Br)cc2)cc(OC)c1OC	none
Cc1ccc(S(=O)(=O)Nc2ccc3c(c2)CC(=O)N([C@@H](C)CO)C[C@@H](C)[C@H](CN(C)C(=O)Nc2c(C)noc2C)O3)cc1	none (no result: PDI turbidity)
Cc1nc(SCc2ccc(O)c([N+](=O)[O-])c2)c([N+](=O)[O-])[nH]1	ERAP1 HTS inh 55.4
C[C@@H]1CN([C@@H](C)CO)C(=O)Cc2cc(NC(=O)CCC(F)(F)F)ccc2O[C@@H]1CN(C)S(=O)(=O)c1ccccc1	none (no result: PDI turbidity)
COCCSc1ccccc1C(=O)Nc1nnc(COC)s1	none (no result: S100A4 MyoIIA, ERp5 inh, ERAP1 HTS inh, FGF22 binding)
Cc1nn(C(C)C(=O)O)c(C)c1[N+](=O)[O-] (configuration not stated)	none
COc1ccc(Nc2nc(-c3ccccc3)c(C(=O)Nc3cccnc3)s2)cc1	none
Cn1c(NCCCN2CCOCC2)nc2c1c(=O)n(Cc1ccc(Cl)cc1Cl)c(=O)n2C	none (no result: S100A4 MyoIIA, ERp5 inh, ERAP1 HTS inh, FGF22 binding)
O=C(Cc1ccc([N+](=O)[O-])cc1)Nc1cccc(C(F)(F)F)c1	FGF22 binding 44
COc1c(Br)cc2c(C)c(C(=O)O)oc2c1Br	none (no result: S100A4 MyoIIA, ERp5 inh, ERAP1 HTS inh, FGF22 binding)
Cc1cc(C)cc(C(=O)N2CCN=C2c2ccccc2)c1	FGF22 binding 43.2
Oc1cccc2ccc(/C=C/c3ccccc3Cl)nc12	none
O=C(c1cccnc1)N1N=C(C2CC2)CC1(O)C(F)(F)F (configuration not stated)	FGF22 binding 44
COCCN(C(=O)/C=C/c1cccc([N+](=O)[O-])c1)c1c(N)n(Cc2ccccc2)c(=O)[nH]c1=O	none
Cn1c(Cc2ccccc2)nnc1SCc1cc(=O)n2ccsc2n1	none
CC(=O)N1[C@@H]2c3ccc(/C=C/c4ccccc4)c(=O)n3C[C@H]1[C@H](CO)[C@H]2C(=O)N(C)C	ERAP1 HTS inh 91 (no result: PDI turbidity)
C/C(=N\NC(=O)COc1ccc(C)cc1[N+](=O)[O-])c1cccs1	none
C[C@@H]1CN([C@H](C)CO)C(=O)c2cc(NC(=O)c3ccccc3)ccc2O[C@@H](C)CCCCO[C@H]1CN(C)C(=O)C1CCCCC1	none (no result: PDI turbidity)
Cc1ccc(S(=O)(=O)N2c3ccc(S(N)(=O)=O)cc3CC2C)cc1 (configuration not stated)	FGF22 binding 44
CC1(C)c2ccccc2N2CC(=O)N(CC(N)=O)C21C (configuration not stated)	S100A4 MyoIIA 118 (no result: ERp5 inh, ERAP1 HTS inh, FGF22 binding)
CC1CC(=O)C(C2c3ccccc3CCN2C(=O)CCl)C(=O)C1 (configuration not stated)	FGF22 binding 44
CC(=O)c1ccc(NC(=S)Nc2ccc3cn[nH]c3c2)cc1	FGF22 binding 1.8
CN(CC(=O)Nc1c(Cl)cccc1Cl)C(=O)Cc1ccc2c(c1)CCC2	none
C=Cn1cc(CNC[C@H]2O[C@@H](n3ccc(N)nc3=O)[C@H](O)[C@@H]2O)c(C)n1	none
CSc1cc(-c2ccccc2)[nH]c(=O)c1C#N	none
CCCn1c(SCC(=O)Nc2cc(Cl)ccc2Cl)n[nH]c1=O	FGF22 binding 43.1
CCOC(=O)Cn1c(COc2ccccc2OC)[n+](C)c2ccccc21	none
COc1ccc(C=Nc2ccc3[nH]ncc3c2)c(O)c1	FGF22 binding 43.1
C/C(=N\N1CCN(C)CC1)c1ccc(Cl)c(Cl)c1	none
Cc1ccc(C(=O)N/C(=C\C=C\c2ccccc2)C(=O)NCc2ccco2)cc1	none
O=C(CCCn1c(=S)[nH]c2cc3c(cc2c1=O)OCO3)NCCc1ccc(Cl)cc1	FGF22 binding 43
O=C(O)COc1ccc(NC(=O)c2ccc(NC(=O)c3ccco3)cc2)cc1	FGF22 binding 43.6
CCCC[C@@H]1C=C(C(=O)O)[C@H](c2ccc3c(c2)OCO3)N1S(=O)(=O)c1ccc(C)cc1	FGF22 binding 1.8
O=C(NCCc1ccccc1)c1cc(=O)[nH]c2ccccc12	FGF22 binding 43
Cc1ccc(S(=O)(=O)N(C)C(=O)NC(=O)NS(=O)(=O)c2ccccc2)cc1	FGF22 binding 44
COc1ccc(C2c3ccc(O)cc3Oc3ncn(CCN4CCOCC4)c(=N)c32)cc1OC (configuration not stated)	PDI turbidity 53.6
S=C(NCC(c1cccnc1)N1CCOCC1)NC1CCCCC1 (configuration not stated)	none
CCCCCCCCCCOC(=O)Cn1c(COc2cccc(C)c2)[n+](C)c2ccccc21	ERAP1 HTS inh 30.5
COc1ccc(C(=O)NC(C)Cc2c[nH]c3ccccc23)cc1 (configuration not stated)	FGF22 binding 43.2
Cc1ccc2nc(C)c(C(=O)N/N=C/c3ccco3)cc2c1	none (no result: S100A4 MyoIIA, ERp5 inh, ERAP1 HTS inh, FGF22 binding)
Cc1cc2ccccc2n1CCNC(=O)c1ccc(S(=O)(=O)N2CCCCC2)cc1	S100A4 MyoIIA 124 (no result: PDI turbidity)
COC(=O)c1cccc(CN2C(=O)SC(Nc3ccc(C)cc3)C2=O)c1 (configuration not stated)	none
O=C1CCCC2=C1C(c1ccccc1)NC(=S)N2 (configuration not stated)	none
C=CCn1c(=O)/c(=C\c2ccccn2)s/c1=C(/C#N)C(=O)NCC1CCCO1 (configuration not stated)	FGF22 binding 43.1
CCOc1ccccc1NC(=O)NC1(C(=O)N2CCOCC2)CCCCC1	none (no result: S100A4 MyoIIA, ERp5 inh, ERAP1 HTS inh, FGF22 binding)
COc1cccc(-c2ccc3n(c2=O)C[C@H]2[C@H](CO)[C@@H](C(=O)N4CCOCC4)N[C@@H]32)c1	S100A4 MyoIIA 85 (no result: PDI turbidity)
O=C(NCc1ccco1)C1CCCN1C(=O)Nc1ccc(Cl)cc1 (configuration not stated)	none
COC(=O)C1CCCCN1C(=O)c1ccc2oc(Cc3ccccc3)nc2c1 (configuration not stated)	none
CC(C)(C)N1CC(C(=O)Nc2cccc(Cl)c2Cl)CC1=O (configuration not stated)	none
CC(C)COC(=O)OCN1C(=O)CN(CCN2CC(=O)N(COC(=O)OCC(C)C)C(=O)C2)CC1=O	none
CC#CC[N+](C)(C)CCCCCCCCCCCC	ERAP1 HTS inh 42
CO[C@H]1CC[C@H]2CCOc3c(C#N)cccc3C(=O)N(C)C[C@@H](C)C(=O)N(C)C[C@@H]1O2	none (no result: PDI turbidity)
C=C1C(C(=O)Nc2cccc(OC)c2)C1C(=O)Nc1cccc(OC)c1 (configuration not stated)	FGF22 binding 44
C[C@@H]1CN([C@@H](C)CO)C(=O)c2cccc(NS(=O)(=O)c3ccc(F)cc3)c2O[C@@H]1CN(C)CC1CCCCC1	none (no result: PDI turbidity)
C[C@H](CO)N1C[C@H](C)[C@@H](CN(C)Cc2ccc(C(=O)O)cc2)Oc2ccc(NC(=O)NC3CCCCC3)cc2C1=O	none (no result: PDI turbidity)
O=C(O)C1C(c2ccccc2)C(C(=O)Oc2ccc(O)cc2)C1c1ccccc1 (configuration not stated)	PDI turbidity 46 (no result: S100A4 MyoIIA, ERp5 inh, ERAP1 HTS inh, FGF22 binding)
